In ChEMBL document CHEMBL4118097, “Selective Inhibitors of Dual Leucine Zipper Kinase (DLK, MAP3K12) with Activity in a Model of Alzheimer's Disease” (J Med Chem, 2017):

Tests used:
[1] = biological target: Dual specificity protein kinase CLK1 (Homo sapiens) (UniProt P49759); test: Inhibition of recombinant human GST-tagged CLK1 catalytic domain(129 to 484 residues)expressed in Escherichia coli at 1 uM by FRET assay relative to control
[2] = biological target: Vascular endothelial growth factor receptor 2 (Homo sapiens) (UniProt P35968); test: Inhibition of recombinant His-tagged human KDR cytoplasmic domain (789 to 1356 residues) expressed in baculovirus expression system at 1 uM by FRET assay relative to control
How it was run: (§1)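 Single-point screen at 1 μM compound in a 220-kinase panel run by Life Technologies (SelectScreen). Z′-LYTE format: phosphorylation of a labeled peptide substrate read by FRET. Values are reported as percent inhibition.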

[3] = biological target: Tyrosine-protein kinase JAK2 (Homo sapiens) (UniProt O60674); test: Inhibition of recombinant GST-tagged human JAK2 catalytic domain (809 to 1153 residues) expressed in baculovirus expression system at 1 uM by FRET relative to control; how it was run: as §1
[4] = biological target: High affinity nerve growth factor receptor (Homo sapiens, UniProt P04629); test: Inhibition of recombinant His-tagged human TrkA cytoplasmic domain (441 to 796 residues) expressed in baculovirus expression system at 1 uM by FRET assay relative to control
How it was run: (§2)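 Single-concentration screen at 1 μM in Life Technologies SelectScreen, across a 220-kinase panel. Z′-LYTE format measures phosphorylation of a labeled peptide by FRET. Results are reported as percent inhibition.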

[5] = biological target: Serine/threonine-protein kinase SIK2 (Homo sapiens) (UniProt Q9H0K1); test: Inhibition of SIK2 (unknown origin) at 1 uM by FRET assay relative to control
Serine/threonine-protein kinase SIK2 (Homo sapiens), sequence (Q9H0K1 whole entry, looked up, the tested form may be a part): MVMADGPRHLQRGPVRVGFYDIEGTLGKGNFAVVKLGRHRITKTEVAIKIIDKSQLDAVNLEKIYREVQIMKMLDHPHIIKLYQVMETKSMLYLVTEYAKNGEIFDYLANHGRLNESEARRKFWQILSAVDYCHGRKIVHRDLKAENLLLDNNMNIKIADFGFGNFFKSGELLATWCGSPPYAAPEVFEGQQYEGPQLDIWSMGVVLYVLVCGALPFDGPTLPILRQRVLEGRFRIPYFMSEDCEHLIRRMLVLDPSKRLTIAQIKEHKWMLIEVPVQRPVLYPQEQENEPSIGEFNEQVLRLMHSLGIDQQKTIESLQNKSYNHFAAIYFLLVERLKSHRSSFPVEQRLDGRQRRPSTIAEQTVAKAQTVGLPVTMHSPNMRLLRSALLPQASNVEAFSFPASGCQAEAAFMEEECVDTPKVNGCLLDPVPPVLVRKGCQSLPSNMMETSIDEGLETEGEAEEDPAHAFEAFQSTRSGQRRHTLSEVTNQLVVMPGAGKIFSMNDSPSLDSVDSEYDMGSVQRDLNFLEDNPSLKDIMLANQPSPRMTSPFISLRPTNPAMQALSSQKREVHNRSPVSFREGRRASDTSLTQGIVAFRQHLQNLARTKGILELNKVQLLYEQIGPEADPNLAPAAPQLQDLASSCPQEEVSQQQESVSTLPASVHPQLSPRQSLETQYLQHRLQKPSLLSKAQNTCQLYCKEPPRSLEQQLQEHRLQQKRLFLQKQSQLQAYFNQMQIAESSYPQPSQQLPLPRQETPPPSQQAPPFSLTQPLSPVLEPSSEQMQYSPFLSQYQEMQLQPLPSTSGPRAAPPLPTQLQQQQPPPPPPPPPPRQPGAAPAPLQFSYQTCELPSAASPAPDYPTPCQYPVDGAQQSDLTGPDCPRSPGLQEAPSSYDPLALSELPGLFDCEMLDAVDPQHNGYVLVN

[6] = biological target: Vascular endothelial growth factor receptor 3 (Homo sapiens) (UniProt P35916); test: Inhibition of recombinant GST-tagged human FLT4 cytoplasmic domain expressed in baculovirus expression system at 1 uM by FRET assay relative to control; how it was run: as §1
[7] = biological target: STE20-like serine/threonine-protein kinase (Homo sapiens) (UniProt Q9H2G2); test: Inhibition of recombinant full length GST-tagged human SLK expressed in baculovirus expression system at 1 uM by FRET assay relative to control; how it was run: as §2
[8] = biological target: 5-hydroxytryptamine receptor 4 (Homo sapiens) (UniProt Q13639); test: Binding affinity to 5HT4e receptor (unknown origin) receptor at 10 uM relative to control
How it was run: (§3)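 Broad radioligand-binding and enzyme screening panel covering 42 targets (biogenic amine and neuropeptide receptors, ion channels, neurotransmitter transporters, acetylcholinesterase). Single test concentration of 10 μM. Results expressed as binding relative to control, with a hit defined as >50% of control.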

[9] = biological target: Tyrosine-protein kinase Fgr (Homo sapiens) (UniProt P09769); test: Inhibition of recombinant full length His-tagged human FGR expressed in baculovirus expression system at 1 uM by FRET assay relative to control
Tyrosine-protein kinase Fgr (Homo sapiens), sequence (P09769 2-529 limits assumed): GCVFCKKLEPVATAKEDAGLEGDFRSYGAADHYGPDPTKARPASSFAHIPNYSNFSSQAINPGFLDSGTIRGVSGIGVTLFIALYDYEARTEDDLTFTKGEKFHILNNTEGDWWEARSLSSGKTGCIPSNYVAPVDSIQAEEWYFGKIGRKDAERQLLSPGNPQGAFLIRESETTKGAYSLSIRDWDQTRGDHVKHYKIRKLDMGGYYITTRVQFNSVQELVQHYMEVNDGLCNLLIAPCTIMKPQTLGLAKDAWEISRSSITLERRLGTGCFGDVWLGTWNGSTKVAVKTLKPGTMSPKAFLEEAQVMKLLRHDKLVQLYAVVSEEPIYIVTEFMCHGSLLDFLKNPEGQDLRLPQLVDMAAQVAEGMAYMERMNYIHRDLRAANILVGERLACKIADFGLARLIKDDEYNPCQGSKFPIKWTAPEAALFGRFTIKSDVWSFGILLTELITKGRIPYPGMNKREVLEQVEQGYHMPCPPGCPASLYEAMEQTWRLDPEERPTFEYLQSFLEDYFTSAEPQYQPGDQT

[10] = biological target: Serine/threonine-protein kinase MRCK alpha (Homo sapiens) (UniProt Q5VT25); test: Inhibition of recombinant His-tagged human MRCKalpha expressed in baculovirus at 1 uM by FRET assay relative to control; how it was run: as §1
[11] = biological target: Sodium-dependent serotonin transporter (Homo sapiens) (UniProt P31645); test: Binding affinity to 5HT transporter (unknown origin) at 10 uM relative to control; how it was run: as §3
[12] = biological target: cAMP-dependent protein kinase catalytic subunit PRKX (Homo sapiens) (UniProt P51817); test: Inhibition of full length GST-tagged human PRKX expressed in Escherichia coli at 1 uM by FRET assay relative to control
cAMP-dependent protein kinase catalytic subunit PRKX (Homo sapiens), sequence (P51817 whole entry, the tested form may be a part): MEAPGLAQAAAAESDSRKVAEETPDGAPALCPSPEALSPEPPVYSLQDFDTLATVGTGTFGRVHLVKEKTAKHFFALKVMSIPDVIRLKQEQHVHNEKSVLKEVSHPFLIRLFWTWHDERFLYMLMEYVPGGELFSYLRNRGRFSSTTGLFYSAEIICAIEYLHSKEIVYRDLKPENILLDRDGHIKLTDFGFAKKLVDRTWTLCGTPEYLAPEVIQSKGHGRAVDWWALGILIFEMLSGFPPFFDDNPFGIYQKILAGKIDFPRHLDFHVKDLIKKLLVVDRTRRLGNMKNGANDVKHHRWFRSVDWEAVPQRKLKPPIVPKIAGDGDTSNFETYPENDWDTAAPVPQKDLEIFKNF

[13] = biological target: Serine/threonine-protein kinase mTOR (Homo sapiens) (UniProt P42345); test: Inhibition of recombinant GST-tagged human mTOR catalytic domain (1360 to 2549 residues) expressed in baculovirus expression system at 1 uM by FRET assay relative to control; how it was run: as §1
[14] = biological target: Serine/threonine-protein kinase 4 (Homo sapiens) (UniProt Q13043); test: Inhibition of recombinant full length GST-tagged human MST1 expressed in baculovirus at 1 uM by FRET assay relative to control; how it was run: as §2
[15] = biological target: Tyrosine-protein kinase Yes (Homo sapiens) (UniProt P07947); test: Inhibition of recombinant full length GST-tagged human Yes expressed in baculovirus expression system at 1 uM by FRET assay relative to control
[16] = biological target: Casein kinase I isoform alpha (Homo sapiens) (UniProt P48729); test: Inhibition of CK1alpha1 (unknown origin) at 1 uM by FRET assay relative to control
[17] = biological target: Casein kinase I isoform epsilon (Homo sapiens) (UniProt P49674); test: Inhibition of CK1epsilon1 (unknown origin) at 1 uM by FRET assay relative to control
Casein kinase I isoform epsilon (Homo sapiens), sequence (P49674 whole entry, looked up, canonical isoform): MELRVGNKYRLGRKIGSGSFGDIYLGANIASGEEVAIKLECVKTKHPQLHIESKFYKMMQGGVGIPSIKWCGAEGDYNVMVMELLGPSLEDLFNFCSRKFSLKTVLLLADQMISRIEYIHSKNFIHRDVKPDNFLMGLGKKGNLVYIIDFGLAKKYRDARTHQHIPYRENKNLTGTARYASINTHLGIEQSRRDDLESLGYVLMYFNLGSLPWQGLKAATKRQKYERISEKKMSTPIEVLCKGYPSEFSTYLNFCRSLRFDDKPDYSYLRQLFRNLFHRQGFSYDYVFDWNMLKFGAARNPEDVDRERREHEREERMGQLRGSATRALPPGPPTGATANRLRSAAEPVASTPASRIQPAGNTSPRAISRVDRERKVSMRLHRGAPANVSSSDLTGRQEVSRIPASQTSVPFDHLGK

[18] = biological target: Serine/threonine-protein kinase Chk1 (Homo sapiens) (UniProt O14757); test: Inhibition of recombinant full length His-tagged human CHK1 expressed in baculovirus expression system at 1 uM by FRET assay relative to control
Serine/threonine-protein kinase Chk1 (Homo sapiens), sequence (O14757 whole entry, the tested form may be a part): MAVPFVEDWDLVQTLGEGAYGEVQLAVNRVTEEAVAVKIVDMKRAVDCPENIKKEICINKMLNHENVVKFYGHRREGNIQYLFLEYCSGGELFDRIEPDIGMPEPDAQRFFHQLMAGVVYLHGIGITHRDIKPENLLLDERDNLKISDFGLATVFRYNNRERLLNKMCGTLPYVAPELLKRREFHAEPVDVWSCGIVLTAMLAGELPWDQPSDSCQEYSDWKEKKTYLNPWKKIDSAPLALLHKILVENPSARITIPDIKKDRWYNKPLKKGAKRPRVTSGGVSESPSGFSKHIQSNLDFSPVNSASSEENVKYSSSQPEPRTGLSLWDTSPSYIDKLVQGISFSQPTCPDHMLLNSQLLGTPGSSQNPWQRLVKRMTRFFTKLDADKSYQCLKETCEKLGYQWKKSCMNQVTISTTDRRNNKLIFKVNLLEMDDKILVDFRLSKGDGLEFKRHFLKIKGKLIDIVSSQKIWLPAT

[19] = biological target: Tyrosine-protein kinase ITK/TSK (Homo sapiens) (UniProt Q08881); test: Inhibition of recombinant full length GST-tagged human ITK cytoplasmic domain (473 to end residues) expressed in baculovirus expression system at 1 uM by FRET relative to control; how it was run: as §2
[20] = biological target: Epithelial discoidin domain-containing receptor 1 (Homo sapiens) (UniProt Q08345); test: Inhibition of recombinant GST-tagged human DDR1 (440 to 876 residues) expressed in baculovirus expression system at 1 uM by FRET assay relative to control; how it was run: as §1
Epithelial discoidin domain-containing receptor 1 (Homo sapiens), sequence (Q08345 whole entry, the tested form may be a part): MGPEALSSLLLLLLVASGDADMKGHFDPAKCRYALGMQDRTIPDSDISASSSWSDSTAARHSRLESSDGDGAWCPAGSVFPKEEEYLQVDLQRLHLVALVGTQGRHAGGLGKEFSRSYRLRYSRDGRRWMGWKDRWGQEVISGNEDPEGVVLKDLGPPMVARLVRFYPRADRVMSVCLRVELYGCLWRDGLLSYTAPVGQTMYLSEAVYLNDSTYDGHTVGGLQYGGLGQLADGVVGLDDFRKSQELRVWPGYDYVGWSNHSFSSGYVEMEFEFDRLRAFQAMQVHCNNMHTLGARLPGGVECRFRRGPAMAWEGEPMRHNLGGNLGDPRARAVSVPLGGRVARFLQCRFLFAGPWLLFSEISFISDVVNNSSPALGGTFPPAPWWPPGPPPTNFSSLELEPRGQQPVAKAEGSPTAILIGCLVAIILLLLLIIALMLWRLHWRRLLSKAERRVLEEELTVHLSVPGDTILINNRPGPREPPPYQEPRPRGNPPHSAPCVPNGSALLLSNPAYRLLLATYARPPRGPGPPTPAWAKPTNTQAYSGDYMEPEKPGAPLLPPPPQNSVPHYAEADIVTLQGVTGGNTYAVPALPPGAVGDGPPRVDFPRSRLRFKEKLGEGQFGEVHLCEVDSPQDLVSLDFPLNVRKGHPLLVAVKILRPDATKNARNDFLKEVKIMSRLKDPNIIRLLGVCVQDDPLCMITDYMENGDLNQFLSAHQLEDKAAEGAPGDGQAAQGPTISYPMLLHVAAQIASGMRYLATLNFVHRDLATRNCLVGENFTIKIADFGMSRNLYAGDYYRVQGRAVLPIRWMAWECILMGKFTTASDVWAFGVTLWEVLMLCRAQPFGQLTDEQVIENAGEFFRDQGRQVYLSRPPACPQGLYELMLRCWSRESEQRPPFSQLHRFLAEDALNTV

[21] = biological target: Ribosomal protein S6 kinase alpha-1 (Homo sapiens) (UniProt Q15418); test: Inhibition of recombinant full length His-tagged human RSK1 expressed in baculovirus expression system at 1 uM by FRET assay relative to control
[22] = test system: Epidermal growth factor receptor (Homo sapiens), P00533 [L858R,T790M]; test: Inhibition of recombinant GST-tagged human EGFR cytoplasmic domain (668 to 1210 residues) T790M/L858R double mutant expressed in baculovirus expression system at 1 uM by FRET assay relative to control
How it was run: (§4)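 Part of a 220-kinase panel run at a single concentration of 1 μM. Z′-LYTE format: phosphorylation of a labelled peptide read by FRET. Values reported as percent inhibition.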

[23] = biological target: Serine/threonine-protein kinase 16 (Homo sapiens, UniProt O75716); test: Inhibition of recombinant full length His-tagged human STK16 expressed in baculovirus expression system at 1 uM by FRET assay relative to control
[24] = biological target: Serine/threonine-protein kinase PLK3 (Homo sapiens) (UniProt Q9H4B4); test: Inhibition of GST-tagged human PLK3 catalytic domain expressed in baculovirus expression system at 1 uM by FRET assay relative to control
[25] = biological target: Bone morphogenetic protein receptor type-1A (Homo sapiens) (UniProt P36894); test: Inhibition of recombinant full length N-terminal GST-tagged human BMPR1A catalytic domain expressed in insect cells at 1 uM by FRET assay relative to control
Bone morphogenetic protein receptor type-1A (Homo sapiens), sequence (P36894 whole entry, the tested form may be a part): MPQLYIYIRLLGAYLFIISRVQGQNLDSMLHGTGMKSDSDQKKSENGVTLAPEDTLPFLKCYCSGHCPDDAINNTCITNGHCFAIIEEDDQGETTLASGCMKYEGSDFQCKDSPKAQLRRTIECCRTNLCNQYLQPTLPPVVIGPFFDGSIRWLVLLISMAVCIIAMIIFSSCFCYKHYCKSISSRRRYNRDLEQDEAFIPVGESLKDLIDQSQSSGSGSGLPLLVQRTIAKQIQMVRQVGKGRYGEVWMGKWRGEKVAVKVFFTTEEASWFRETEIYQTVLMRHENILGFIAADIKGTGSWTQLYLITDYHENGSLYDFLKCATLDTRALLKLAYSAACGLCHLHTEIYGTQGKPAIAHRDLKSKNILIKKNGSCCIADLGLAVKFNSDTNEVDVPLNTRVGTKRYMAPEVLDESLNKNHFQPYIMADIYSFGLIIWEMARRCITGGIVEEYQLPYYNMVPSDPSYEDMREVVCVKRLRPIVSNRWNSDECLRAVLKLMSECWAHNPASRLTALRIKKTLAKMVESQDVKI

[26] = test system: RAF proto-oncogene serine/threonine-protein kinase (Homo sapiens), P04049 [Y340D,Y341D]; test: Inhibition of recombinant N-terminal GST-tagged human RAF1 catalytic domain (306 to 648 residues) Y340D/Y341D double mutant expressed in baculovirus expression system at 1 uM by FRET assay relative to control; how it was run: as §4
RAF proto-oncogene serine/threonine-protein kinase (Homo sapiens), P04049 [Y340D,Y341D], sequence (P04049 whole entry Y340D/Y341D, the tested form may be a part): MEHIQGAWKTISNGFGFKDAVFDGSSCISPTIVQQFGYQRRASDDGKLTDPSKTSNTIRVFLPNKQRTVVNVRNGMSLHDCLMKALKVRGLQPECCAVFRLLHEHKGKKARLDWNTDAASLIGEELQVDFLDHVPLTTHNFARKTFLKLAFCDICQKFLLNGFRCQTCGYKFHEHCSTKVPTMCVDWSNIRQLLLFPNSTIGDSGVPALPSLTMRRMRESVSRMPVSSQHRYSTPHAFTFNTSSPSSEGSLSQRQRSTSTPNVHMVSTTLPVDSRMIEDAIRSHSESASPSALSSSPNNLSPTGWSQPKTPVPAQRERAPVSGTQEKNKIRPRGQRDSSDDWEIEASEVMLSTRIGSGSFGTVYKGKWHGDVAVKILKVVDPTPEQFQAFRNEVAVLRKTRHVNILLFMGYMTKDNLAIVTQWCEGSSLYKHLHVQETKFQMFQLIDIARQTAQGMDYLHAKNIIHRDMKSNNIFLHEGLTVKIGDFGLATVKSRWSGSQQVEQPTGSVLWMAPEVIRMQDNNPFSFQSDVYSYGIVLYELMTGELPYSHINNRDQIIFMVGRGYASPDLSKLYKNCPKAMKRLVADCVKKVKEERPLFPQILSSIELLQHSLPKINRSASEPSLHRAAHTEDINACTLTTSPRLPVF

SMILES	inhibition [1] [%]	inhibition [2] [%]	inhibition [3] [%]	inhibition [4] [%]	inhibition [5] [%]	inhibition [6] [%]	inhibition [7] [%]	Activity [8] [%]	inhibition [9] [%]	inhibition [10] [%]	Activity [11] [%]	inhibition [12] [%]	inhibition [13] [%]	inhibition [14] [%]	inhibition [15] [%]	inhibition [16] [%]	inhibition [17] [%]	inhibition [18] [%]	inhibition [19] [%]	inhibition [20] [%]	other results
CC(C)n1nc(-c2cnc(N)c(OC(F)(F)F)c2)cc1[C@H]1[C@@H]2CN(C3COC3)C[C@@H]21	1.8	10.6	4.6	67.1	10.8	22.1	4.9	> 50	31.9	0.4	> 50	-2.9	7.9	3.5	15.8	-0.3	1.5	4.4	10.9	5.2	inhibition [21]: 5.5%; inhibition [22]: 9.8%; inhibition [23]: 50.3%; inhibition [24]: -3.8%; inhibition [25]: -2.3%; inhibition [26]: -1.9%
Nc1ncc(-c2cc([C@H]3[C@@H]4CN(C5COC5)C[C@@H]43)n(CC3CC3)n2)cc1C(F)(F)F	2.1	35	20.4	56.1	18.4	44.6	4.8	> 50	32.2	4.3	> 50	-7.2	-0.8	-8.7	29.8	1.1	9.5	2.9	0.8	-1.5	inhibition [21]: 2.1%; inhibition [22]: 8.2%; inhibition [23]: 33.2%; inhibition [24]: 0.6%; inhibition [25]: 1.5%; inhibition [26]: 4%
